# Assay outcomes deposited in PubChem BioAssay by Sanford-Burnham Center for Chemical Genomics.
# Hits are enriched below; roughly 1.5% of the tested compounds scored in any of these assays.
# APJ antagonist: antagonists of human APJ apelin receptor; inhibition, % at 20 µM; CHO-K1 APJ beta-arrestin complementation, luminescence; actives 0.32% (n = 330,000); AID 2521;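 active = inhibition above about 40% at 20 µM, limit read from the data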;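 note: cells challenged with 10 nM apelin-13 agonist together with compound; plate controls were apelin-13 plus DMSO wells for no effect and DMSO wells lacking apelin-13 for full effect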
# Target sequence (P35414 whole entry, looked up): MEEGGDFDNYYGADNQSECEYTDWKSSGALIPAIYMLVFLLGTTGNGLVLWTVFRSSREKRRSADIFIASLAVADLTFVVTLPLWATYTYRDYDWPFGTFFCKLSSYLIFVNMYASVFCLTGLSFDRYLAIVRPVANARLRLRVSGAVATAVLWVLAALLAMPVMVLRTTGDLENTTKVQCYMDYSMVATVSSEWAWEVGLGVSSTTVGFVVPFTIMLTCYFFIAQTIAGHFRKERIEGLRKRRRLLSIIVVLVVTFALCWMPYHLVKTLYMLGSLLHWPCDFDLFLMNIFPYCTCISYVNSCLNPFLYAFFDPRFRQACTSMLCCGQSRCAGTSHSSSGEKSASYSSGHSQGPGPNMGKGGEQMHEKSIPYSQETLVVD
# CCR6 antag: CCR6 (human) receptor antagonism; P51684; CHO-K1 CCR6 PathHunter beta-arrestin, luminescence, CCL20-stimulated; inhibition, % at 20 µM; actives 0.49% (n = 340,000); AID 493098;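 active = compounds whose inhibition of the agonist-driven luminescence signal at 20 µM reaches about 50%, limit read from the data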;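 note: cells stimulated with CCL20 at 14 nM final; plate controls were DMSO with CCL20 for no effect and DMSO without agonist for full effect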
# APJ ag: APJ receptor agonism. P35414. activation, % at 20 µM. actives 0.11% (n = 330,000). CHO-K1 APJ PathHunter beta-arrestin, luminescence; 0% DMSO wells, 100% apelin. AID 2520;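 active = activation more than six SD over the plate average, tested at 20 µM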;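 note: 0% = DMSO alone and 100% = apelin-13 at 10 nM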
#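 Incubation: overnight seeding, 90 min compound at 25 °C, 1 h detection; test system: PathHunter CHO-K1 APJ (AGTRL-1) beta-arrestin reporter cells; amount: 1000 cells/well; doses: one dose, 20 µM compound, 1% DMSO; measured by: beta-gal luminescence; measure: agonist-driven arrestin binding to APJ; benchmarks: negative DMSO alone, positive Apelin-13 at 10 nM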
# CXCR6 block: inhibitors of human CXCR6 receptor. O00574. CHO-K1 PathHunter CXCR6 beta-arrestin, luminescence. inhibition, % at 20 µM. actives 0.36% (n = 360,000); in the data active = inhibition above about 34%, passing the limit was not always enough;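 note: antagonist mode with CXCL16 agonist at 10 nM final; 0% = 10 nM CXCL16 with DMSO and 100% = unstimulated wells without agonist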
# EBI2 antag: antagonists of human EBI2 receptor | P32249 | AID 651636 | EBI2 beta-arrestin recruitment, luminescence, 7a,25-OHC stimulated | inhibition, % at 5 µM | actives 0.81% (n = 360,000); in the data active = inhibition above about 38%;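 note: enzyme fragment complementation signal reports receptor beta-arrestin coupling in cells; 0% = agonist plus DMSO wells and 100% = wells without agonist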
# The depositor's hits bear a star; · = no result given; ! = not active in a repeat.
SMILES,APJ antagonist,CCR6 antag,APJ ag,CXCR6 block,EBI2 antag
N=C1/C(=C\c2ccc(-c3ccc(C(=O)O)cc3)o2)C(=O)N=C2SC=C(c3ccccc3)N12,·,53*,·,34,14
O=C(O)c1cc2c(ccc3ccccc32)o1,12,1,-1,2,-8
Cc1ccc(S(=O)(=O)CCC(=O)OCC(=O)c2ccc(F)cc2)cc1,-46,7,-5,1,-4
O=C(OCn1ncc(Cl)c(Cl)c1=O)c1ccccc1Cl,·,22,·,31,51*
COc1cc(/C=C(/C#N)C(=O)NCCc2c[nH]c3ccccc23)ccc1OCc1ccccc1F,7,58*,11,32,28
Cc1ccc(C2C3CN(C(C)C)CC=C3C(C#N)=C(N)C2(C#N)C#N)cc1 (stereo not given),36,60*,-11,53*,22
CC(=O)N(C1CC(C)C(C#N)(C#N)C1(C#N)C#N)N(C)C (stereo not given),15,78*,-2,34,-9
CC(C)OC(=O)N(C)C[C@@H]1OCc2cn(nn2)CCCC(=O)N([C@@H](C)CO)C[C@H]1C,·,·,·,-3,-6
C=CCN1C(=O)CS/C1=N/c1nccs1,20,-11,-1,-2,-1
COc1cc2c(cc1OC)C(C)=NCC2,4,-11,-4,1,-5
C/C=C(\C)C(=O)OC1[C@H](OC(C)=O)C2(CO)C(CC1(C)C)C1=CCC3C4(C)CCC(O[C@@H]5O[C@H](C(=O)O)[C@@H](O[C@@H]6O[C@H](CO)[C@@H](O)[C@H](O)[C@H]6O)[C@H](O)[C@H]5O[C@H]5O[C@H](CO)[C@@H](O)[C@H](O)[C@H]5O)[C@](C)(CO)C4CCC3(C)[C@]1(C)C[C@H]2O (stereo not given in full),·,95*,·,82*,-14
CN(C)C1CN(Cc2cn(Cc3ccc(Cl)cc3)nn2)S(=O)(=O)C1 (stereo not given),·,·,·,-5,-4
COc1ccc(CC(=O)Nc2cccc(-c3nnc(-c4cccc(C)c4)o3)c2)cc1OC,-22,0,24*,-8,-10
CCCc1nc(SCC(=O)NNC(=O)C2CCCCC2)c2ccccc2n1,7,-10,-2,-2,-6
O=C1Nc2ccccc2-n2nnnc2C1N1CCN(C(=O)c2ccco2)CC1 (stereo not given),·,·,·,·,-2
COc1ccc([C@@H]2C[C@H]3[C@@H](CN2S(=O)(=O)c2ccccc2)C(=O)C[C@@H](c2ccc(OC)cc2)N3S(=O)(=O)c2ccccc2)cc1,·,·,·,-4,5
COc1ccc(CCN2C(=O)CCC3=C2CCCC3=O)cc1OC,·,·,·,-2,-7
NS(=O)(=O)c1ccc(NC(=O)c2ccc(F)cc2F)c(NC(=O)c2ccc(F)cc2F)c1,-3,51*,-1,2,-3
O=C1OC2(c3ccccc31)c1cc(I)c(O)c(I)c1Oc1c2cc(I)c(O)c1I,46*,·,-9,·,·
O=[N+]([O-])c1ccc(N=Nc2c(Cl)cc(O)cc2Cl)cc1,·,74*,·,44*,5
COc1cccc(CNc2cc(CSc3ccc(Cl)cc3)nc(C)n2)c1,12,11,-3,0,49*
O=c1cc(CN2CCN(c3ccc(Cl)c(Cl)c3)CC2)c2ccccc2o1,·,·,·,-6,8
Cc1ccc(C(c2cc(Cl)c3cccnc3c2O)N2CCN(C)CC2)cc1 (stereo not given),30,57*,-3,33,0
CCc1nc2ccc(C(=O)NCc3ccccc3OC)cn2c1N(CC)Cc1cccc(Br)c1,·,·,·,23,22
CCOC(=O)c1csc(Nc2nc3ccc(F)cc3s2)n1,42*,27,-14,17,41
SMILES,APJ antagonist,CCR6 antag,APJ ag,CXCR6 block,EBI2 antag
O=C(c1ccccc1F)N1CCC2CC1c1cc(N3CCCCC3)ccc12 (stereo not given),·,·,·,-6,-2
Nc1c([N+](=O)[O-])cc2c3c(cccc13)CC2,·,·,·,7,-1
COc1c(OC)c(O)c2c(=O)cc(-c3c(O)cccc3O)oc2c1OC,-29,3,-4,-12,-15
COc1ccc2c3n(nc2c1)CCN=C3c1cc(Cl)c(N)c(Cl)c1,5,5,7,-14,35
Cc1ccccc1OCCC(=O)N1CCN(S(=O)(=O)c2ccc(F)cc2)CC1,7,0,5,1,29
O=C(CS(=O)(=O)Cc1ccccc1)NCc1ccc2c(c1)OCO2,2,52*,0,-2,-5
